L major viab: Leishmania major promastigote growth inhibition, primary screen | Leishmania major promastigotes, resazurin fluorescence viability | inhibition, % at 10 µM | actives 9% (n = 200,000); in the data active = inhibition above about 50%;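 also: promastigotes grown with compound for 44 hours at 28 °C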
S1P3 antag: S1P3 receptor antagonists, primary screen, cell-based; inhibition, % at 4.98 µM; Sphingosine 1-phosphate receptor 3 (Homo sapiens), Q99500; actives 0.27% (n = 170,000); CHO S1P3 NFAT-BLA reporter, FRET fluorescence, antagonist mode;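 active = inhibition above the plate cutoff, the mean inhibition of test wells on that plate plus 3 SD, cut at about 28% in these data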;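 also: cells challenged with S1P at its EC80 of 0.8 µM; blue over green emission ratio from cleaved BLA substrate after 4 h stimulation; 0% = S1P-stimulated wells and 100% = unstimulated DMSO-only wells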
Target sequence (Q99500 whole entry, looked up): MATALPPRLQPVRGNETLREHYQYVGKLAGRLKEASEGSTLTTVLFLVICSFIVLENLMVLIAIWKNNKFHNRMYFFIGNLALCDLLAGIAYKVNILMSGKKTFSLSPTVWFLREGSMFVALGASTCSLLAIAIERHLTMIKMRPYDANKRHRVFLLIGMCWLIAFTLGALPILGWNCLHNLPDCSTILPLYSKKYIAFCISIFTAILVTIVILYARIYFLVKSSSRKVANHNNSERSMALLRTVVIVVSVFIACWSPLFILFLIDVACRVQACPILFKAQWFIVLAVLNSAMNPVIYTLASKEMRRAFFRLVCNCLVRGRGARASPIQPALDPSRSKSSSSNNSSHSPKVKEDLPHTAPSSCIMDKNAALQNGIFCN
MDM2 E3 inh: MDM2-luciferase reporter signal enhancers, primary screen, MDM2 E3 ligase inhibitor project, cell-based, luminescence, 1536-well; E3 ubiquitin-protein ligase Mdm2 (Homo sapiens), Q00987; cell-based MDM2 ubiquitination luciferase reporter, 2 h; 0 = plate control, 100 = twice control, blank-subtracted; signal enhancement, % at 5 µM; actives 0.11% (n = 210,000); AID 1230, 2008;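 active = signal enhancement of 30% or more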;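 also: luminescence tracks abundance of the self-degrading MDM2-luciferase fusion protein; higher signal means inhibition of MDM2 E3 ligase activity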
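Assay system: mammalian cells stably expressing self-ubiquitinating, self-degrading MDM2 E3–luciferase fusion. Quantity: 2000 cells in each well. Medium: DMEM culture medium. Compound dosing: single-point 5 µM. Timing: cell settling 4 h, compound treatment 2 h, both 37 °C. Technique: luciferase luminescence. Read-out basis: percent signal gain over controls, blank-subtracted. Benchmarks: plate controls and plate blanks.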
S1P4 agonist: S1P4 receptor agonists, primary screen, cell-based; Sphingosine 1-phosphate receptor 4 (Homo sapiens), O95977; S1P4-expressing cell line, agonist reporter assay; activation, % at 4.98 µM; actives 0.35% (n = 220,000); in the data active = activation above about 11%;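 also: 0% = DMSO vehicle and 100% = reference agonist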
S1P4 antag: S1P4 receptor antagonists, primary screen, cell-based | AID 1510, 2009 | actives 0.26% (n = 220,000) | inhibition, % at 4.98 µM | S1P4-expressing cells, antagonist mode, reporter read-out | Sphingosine 1-phosphate receptor 4 (Homo sapiens), O95977; in the data active = inhibition above about 29%;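 also: 0% = wells stimulated with agonist and 100% = vehicle wells without agonist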
* = called active by the depositor; x = no result given. Shown is part of a subset that was picked to be rich in hits.

SMILES	L major viab	S1P3 antag	MDM2 E3 inh	S1P4 agonist	S1P4 antag
O=C(NC(Cc1ccccc1)C(=O)O)c1ccc(S(=O)(=O)N2CCCCC2)cc1 (configuration not stated)	55*	x	-26	3	-2
O=C(CCCN1C(=O)/C(=C/c2ccccc2Cl)SC1=S)NNC(=O)c1cccnc1	x	-2	-13	0	6
COc1ccccc1NC(=S)N(CCN1CCCCCC1)Cc1cccs1	57*	4	-18	-1	14
CC(=O)Nc1ccc(Nc2nc(-c3ccccc3)nc3ccccc23)cc1	28	-3	-27	-1	3
CCc1c(C)sc(NC(=S)N2CC(C)OC(C)C2)c1C(=O)OC (configuration not stated)	4	-14	-11	0	2
O=C1CCn2nc(-c3ccc(Cl)cc3)cc2N1	-9	-8	-14	0	-1
C=CCN(CC=C)C(=S)NC(=O)c1ccc(C)c(Br)c1	18	2	-6	0	-9
COc1ccccc1N1CCN(c2nc(-c3ccccc3)cc(C(F)(F)F)n2)CC1	30	x	-5	1	-12
CCOC(=O)c1c(-c2cccs2)csc1NC(=O)CN1CCOCC1	4	-7	-6	0	-26
CC(C)(C)SCCNS(=O)(=O)c1ccc(C#N)cc1	x	3	-10	1	-12
CCCCC(=O)Nc1ccccc1CC	x	6	-3	0	-9
O=C(CCCCCCCCC(=O)N/N=C/c1ccco1)N/N=C/c1ccco1	1	-15	-10	2	-4
CCCCOc1ccc(C(=O)Nc2ccc(N3CCN(C)CC3)cc2)cc1	63*	-7	-6	-2	-11
CCCc1n[nH]c2c1C(=O)C(C(=O)OC)C(C)(C)C2 (configuration not stated)	-7	-16	-11	2	-6
CC(=O)c1ccc(N2CCN(C(=O)c3ccco3)C(C)C2)c(F)c1 (configuration not stated)	64*	0	-13	-1	-18
CN(C(=O)c1ccc(OC2CCN(C(=O)c3cccnc3)CC2)cc1)C1CCCCC1	-4	-14	4	1	-1
Cc1ccccc1C(=O)c1cccn1CC(=O)NCCN1CCN(c2cccc(C)c2C)CC1	100*	x	-3	-1	-23
CCc1ccc(OCc2n[nH]c(=S)n2C(C)CCCC(C)C)cc1 (configuration not stated)	8	-9	2	0	-6
CCC(C)NS(=O)(=O)c1ccc(S(=O)(=O)N(CC(=O)Nc2ccccc2)CC2CCCO2)cc1 (configuration not stated)	60*	x	-6	0	-6
COC(=O)c1ccc(Oc2c(C(F)(F)F)oc3c(CN4CCN(C)CC4)c(O)ccc3c2=O)cc1	100*	x	-8	-2	3
COc1ccc(NC(=S)N2CCC(N(C)CCN3CCOCC3)CC2)cc1Cl	76*	-1	-10	2	1
COc1ccc(C(=O)/C=C/c2cccs2)c(OC(=O)N2CCOCC2)c1	41	2	-11	6	-11
CCC(C)NCCOCCOc1ccc(C)cc1Br (configuration not stated)	90*	x	13	0	9
Cc1cc(C)c2nc(NC(=O)[C@@H](NC(=O)c3cccc(S(=O)(=O)N4CCOCC4)c3)C(C)C)sc2c1	97*	-9	-23	-2	4
Cc1cc(NC(=O)c2cc([N+](=O)[O-])cc([N+](=O)[O-])c2)n(-c2ccccc2)n1	89*	-10	-8	1	0
SMILES	L major viab	S1P3 antag	MDM2 E3 inh	S1P4 agonist	S1P4 antag
CC1=C/C(=N\Nc2ccccc2[N+](=O)[O-])CC(C)(C)C1	40	-7	-5	0	-9
CCOC(=O)C1(CCc2ccccc2)CCN(C(=O)c2occc2C)CC1	30	15	2	1	-4
CC(C)(C)Nc1nc(OCC#N)nc(N2CCCCC2)n1	35	-7	-5	1	-5
CN(C(=O)c1sc2nc(N3CCOCC3)c3c(c2c1N)CCCC3)c1ccccc1	100*	-5	-8	0	-15
CCCCC(=O)Nc1cccc(NC(=S)NC(=O)Cc2ccccc2)c1	52*	1	-5	0	-14
Cc1ccc2c(c1)C1CN(C)CCC1N2Sc1ccccc1[N+](=O)[O-] (configuration not stated)	x	5	x	-1	12
O=C(N/C(=C/c1cccc([N+](=O)[O-])c1)C(=O)N1CCCCC1)c1cccs1	90*	-5	-3	0	0
O=C1C=C(Nc2ccccc2)C(=O)c2ccccc21	100*	-4	-31	0	5
CC(C)(CO)N=C1NS(=O)(=O)c2cc([N+](=O)[O-])ccc21	-4	-19	-2	0	-9
Nc1cccc2c1C(=O)N(C(=O)/C=C/c1cccc(Br)c1)C2=O	x	-3	35*	1	-9
Cc1cccc(N2CCN(C(c3ccccc3)c3nnnn3C(C)(C)C)CC2)c1C (configuration not stated)	45	x	-4	-4	3
COc1ccc(-c2nc3ccccc3c(=O)n2NC(=O)c2cccnc2Cl)cc1OC	-5	-2	-13	1	1
O=C(CSc1nc2ccccc2c(=O)n1Cc1ccco1)NCc1ccccc1	-5	76*	x	-1	5
COc1ccc(C(c2nnnn2C(C)(C)C)N2CCN(c3nc4ccccc4s3)CC2)cc1OC (configuration not stated)	36	16	-3	1	-11
C=CCn1c(SCc2c(F)cccc2Cl)nnc1-c1ccco1	3	12	-9	2	-3
O=C(COC(=O)C12CC3CC(CC(Br)(C3)C1)C2)Nc1cccnc1Cl	-4	7	-8	1	-2
Cc1nc2ncnn2c(N2CCN(C(c3ccccc3)c3ccccc3)CC2)c1C	68*	-24	-10	-1	-4
COCCCNC(=O)/C(C#N)=C/c1ccc(OCC(=O)O)c(OC)c1	-5	-3	-10	0	-2
C/C(=N\NC(=S)NC(C)C)c1ccccc1OC(F)F	0	-6	-15	2	-6
O=C(C1CCCCN1S(=O)(=O)c1ccccc1[N+](=O)[O-])N1CCCCC1 (configuration not stated)	-2	-5	-18	0	0
Cc1cc(SCC(=O)Nc2c(C)n(C)n(-c3ccccc3)c2=O)n2c(nc3ccccc32)c1C#N	87*	-9	x	-3	-26
Cc1cc(C)cc(C(=O)NCC(=O)OCC(=O)N2CCN(S(=O)(=O)c3ccc4ccccc4c3)CC2)c1	-6	3	6	1	2
Cc1c(C)c(C)c(CO/N=C/c2cccs2)c(C)c1C	x	-4	-6	1	6
COc1cc(/C=N/NC(=S)N/N=C/c2cc(OC)c(OC)c(OC)c2)cc(OC)c1OC	55*	0	-9	0	-16

Bioassay records: PubChem, several laboratories
